Values belong to the molecule of their own block, whether it stands above or below them. Calls of active or inactive are those of the source. The calls are words filed in the database; no cut-off is given here.
What was measured:
[1] = target: T1, Beta 1,3 N-acetylglucosaminyltransferase (Neisseria meningitidis) (UniProt Q8KHG4); experiment: Activity of Neisseria meningitidis beta1,3-N-acetylglucosaminyltransferase LgtA assessed as enzyme catalyzed glycosylation using self-assembled monolayers having lactoside as acceptor at 2 mM after 5 to 120 mins by SAMDI MS assay
T1 sequence (whole entry): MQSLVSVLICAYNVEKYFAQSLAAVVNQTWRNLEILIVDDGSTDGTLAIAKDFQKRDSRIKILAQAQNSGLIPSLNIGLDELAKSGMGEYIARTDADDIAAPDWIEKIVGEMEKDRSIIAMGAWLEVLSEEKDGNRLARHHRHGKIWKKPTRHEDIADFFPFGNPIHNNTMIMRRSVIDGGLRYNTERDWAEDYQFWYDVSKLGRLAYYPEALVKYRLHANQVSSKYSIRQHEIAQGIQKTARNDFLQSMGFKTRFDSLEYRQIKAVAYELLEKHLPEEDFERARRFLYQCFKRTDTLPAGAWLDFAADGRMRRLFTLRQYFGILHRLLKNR
Method in brief: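 Gold islands (2 mm) carry a monolayer of lactose (10% density) with tri(ethylene glycol) groups. Each donor analog (2 mM) is mixed with LgtA in assay buffer, applied to an island, and incubated in a humidified chamber at 30 °C. Times were 5, 10, 15, 20, 30, 40, 60 and 120 min. Arrays were rinsed with water and ethanol, matrix was applied, and relative glycosylation product was read by SAMDI MS.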

[2] = target: T1, Beta 1,3 N-acetylglucosaminyltransferase (Neisseria meningitidis); experiment: Ratio of Vmax to Km for Neisseria meningitidis beta1,3-N-acetylglucosaminyltransferase LgtA assessed as enzyme catalyzed glycosylation using lactose as substrate after 2 to 30 mins by SAMDI analysis
Method in brief: (§1)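 Solution-phase reactions: LgtA with lactose azide acceptor (10 mM) and UDP-sugar donor at five concentrations (1–10 mM), 30 °C. Sets stopped at 12 time points. Aliquots mixed with copper bromide and DIPEA and immobilized on monolayer islands (20 min). Yield comes from product/substrate SAMDI peak intensities. Initial velocities are slopes of linear fits of yield vs time. Apparent Km and Vmax are taken from a reciprocal plot.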

[3] = substrate: CC(=O)N[C@H]1[C@@H](OP(=O)(O)OP(=O)(O)OC[C@H]2O[C@@H](n3ccc(=O)[nH]c3=O)[C@H](O)[C@@H]2O)O[C@H](CO)C[C@@H]1O; experiment: (§2) Activity of Neisseria meningitidis beta1,3-N-acetylglucosaminyltransferase LgtA assessed as enzyme catalyzed glycosylation using lactose as substrate after 2 to 30 mins by SAMDI analysis; method in brief: as §1
[4] = substrate: CC(=O)N[C@H]1[C@@H](OP(=O)(O)OP(=O)(O)OC[C@H]2O[C@@H](n3ccc(=O)[nH]c3=O)[C@H](O)[C@@H]2O)O[C@H](C)[C@H](O)[C@@H]1O; experiment: as §2; method in brief: as §1
[5] = substrate: CCC(=O)N[C@H]1[C@@H](OP(=O)(O)OP(=O)(O)OC[C@H]2O[C@@H](n3ccc(=O)[nH]c3=O)[C@H](O)[C@@H]2O)O[C@H](CO)[C@@H](O)[C@@H]1O; experiment: as §2; method in brief: as §1
[6] = substrate: CC(=O)N[C@H]1[C@@H](OP(=O)(O)OP(=O)(O)OC[C@H]2O[C@@H](n3ccc(=O)[nH]c3=O)[C@H](O)[C@@H]2O)O[C@H](C)[C@@H](O)[C@@H]1O; experiment: as §2; method in brief: as §1

Molecule: CCC(=O)N[C@H]1[C@@H](OP(=O)(O)OP(=O)(O)OC[C@H]2O[C@@H](n3ccc(=O)[nH]c3=O)[C@H](O)[C@@H]2O)O[C@H](CO)[C@@H](O)[C@@H]1O
- Vmax/Km [2]: 0.005 min⁻¹

Molecule: [N-]=[N+]=NCC(=O)N[C@H]1[C@@H](OP(=O)(O)OP(=O)(O)OC[C@H]2O[C@@H](n3ccc(=O)[nH]c3=O)[C@H](O)[C@@H]2O)O[C@H](CO)[C@@H](O)[C@@H]1O
- Activity [1]: inactive

B1: Beta 1,3 N-acetylglucosaminyltransferase (Neisseria meningitidis), Q8KHG4 (protein)
chain: MQSLVSVLICAYNVEKYFAQSLAAVVNQTWRNLEILIVDDGSTDGTLAIAKDFQKRDSRIKILAQAQNSGLIPSLNIGLDELAKSGMGEYIARTDADDIAAPDWIEKIVGEMEKDRSIIAMGAWLEVLSEEKDGNRLARHHRHGKIWKKPTRHEDIADFFPFGNPIHNNTMIMRRSVIDGGLRYNTERDWAEDYQFWYDVSKLGRLAYYPEALVKYRLHANQVSSKYSIRQHEIAQGIQKTARNDFLQSMGFKTRFDSLEYRQIKAVAYELLEKHLPEEDFERARRFLYQCFKRTDTLPAGAWLDFAADGRMRRLFTLRQYFGILHRLLKNR
- Km [3]: 3.28 mM
- Vmax [3]: 0.097 mM/min
- Km [4]: 3.05 mM
- Vmax [4]: 0.115 mM/min
- Km [5]: 21.1 mM
- Vmax [5]: 0.11 mM/min
- Km [6]: 1.32 mM
- Vmax [6]: 0.343 mM/min

Now from value to molecule:

- Activity [1]: Active
- Vmax/Km [2]: 0.259 min⁻¹
Molecule: CC(=O)N[C@H]1[C@@H](OP(=O)(O)OP(=O)(O)OC[C@H]2O[C@@H](n3ccc(=O)[nH]c3=O)[C@H](O)[C@@H]2O)O[C@H](C)[C@@H](O)[C@@H]1O

- Vmax/Km [2]: 1.15 min⁻¹
Molecule: CC(=O)N[C@@H]1[C@H](OP(=O)(O)OP(=O)(O)OC[C@H]2O[C@@H](n3ccc(=O)[nH]c3=O)[C@H](O)[C@@H]2O)O[C@@H](CO)[C@H](O)[C@H]1O (stereo in doubt; 1)

- Vmax/Km [2]: 0.029 min⁻¹
Molecule: CC(=O)N[C@H]1[C@@H](OP(=O)(O)OP(=O)(O)OC[C@H]2O[C@@H](n3ccc(=O)[nH]c3=O)[C@H](O)[C@@H]2O)O[C@H](CO)C[C@@H]1O

- Vmax/Km [2]: 0.038 min⁻¹
Molecule: CC(=O)N[C@H]1[C@@H](OP(=O)(O)OP(=O)(O)OC[C@H]2O[C@@H](n3ccc(=O)[nH]c3=O)[C@H](O)[C@@H]2O)O[C@H](C)[C@H](O)[C@@H]1O

- Vmax/Km [2]: 0.065 min⁻¹
Molecule: CC(=O)N[C@@H]1[C@H](OP(=O)(O)OP(=O)(O)OC[C@H]2O[C@@H](n3ccc(=O)[nH]c3=O)[C@H](O)[C@@H]2O)O[C@@H](CO)[C@H](O)[C@H]1O (stereo in doubt; 8)

— ChEMBL document CHEMBL1817661, “Combining carbochips and mass spectrometry to study the donor specificity for the Neisseria meningitidis β1,3-N-acetylglucosaminyltransferase LgtA” (Bioorg Med Chem Lett, 2011)
